Hits are enriched below; roughly 1.2% of the tested compounds scored in any of these assays.
EBNA-1 inhibitor – blocks EBNA-1 binding to DNA; AID 1950; EBNA-1 DNA binding, fluorescence polarization; inhibition, % at 14.8 µM; actives 0.34% (n = 300,000); in the data active = inhibition above about 28%
HCV core dimer – HCV core protein dimerization inhibition; TR-FRET GST/Flag-core106 dimerization, 1536-well; inhibition, % at 5 µM; actives 0.33% (n = 300,000); AID 1899;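 active = inhibition above the mean of all tested compounds plus 3 SD, set per screening campaign, cut at about 45% in these data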
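System: GST/Flag-tagged HCV core106 proteins. Incubation: compound-protein-antibody incubation 4 h at 22.5 °C. Technique: HTRF with 340 nm excitation, 617/671 nm emission. Medium: KF-containing HEPES buffer, pH 7.45, DTT, CHAPS, BSA. Read-out: inhibition (%) from 671 over 617 nm ratio. Also added: Eu(K)-anti-GST 90 ng/mL plus XL665-anti-Flag 1 µg/mL.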
ZTA counter – counter-screen for EBNA-1 inhibitors: inhibitors of Epstein-Barr virus ZTA | P03206 | ZTA-DNA binding, fluorescence polarization | actives 0.15% (n = 320,000) | inhibition, % at 11 µM; in the data active = inhibition above about 33%
Target sequence (P03206 whole entry, looked up): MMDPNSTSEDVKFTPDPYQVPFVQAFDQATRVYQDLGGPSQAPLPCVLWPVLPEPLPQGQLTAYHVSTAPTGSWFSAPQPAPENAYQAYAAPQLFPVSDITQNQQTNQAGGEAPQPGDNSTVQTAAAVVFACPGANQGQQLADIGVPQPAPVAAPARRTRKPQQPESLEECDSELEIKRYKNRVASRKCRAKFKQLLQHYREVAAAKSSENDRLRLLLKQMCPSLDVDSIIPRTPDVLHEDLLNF
NS3 helicase inh – HCV NS3 helicase inhibition; NS3 helicase DNA unwinding, Cy5 molecular beacon fluorescence; inhibition, % at 10.9 µM; actives 0.56% (n = 290,000); AID 1800;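 active = inhibition above the mean of all tested compounds plus 3 SD, set per campaign, cut at about 35% in these data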
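System: Hepatitis C virus NS3 helicase domain fragment enzyme | Reagent: Annealed dual-labelled DNA beacon duplex, ATP-started | Compound dosing: 10.9 µM single point, 0.8% DMSO | Incubation: 1 h reaction at 25 °C, ATP-initiated | Technique: Cy5 fluorescence | Evaluation: Percent inhibition from t60/t0 fluorescence ratio | Benchmarks: Low DMSO, high thioflavine S at 110 µM | Replication: Singlicate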
Hits are given with their value; - = inactive; . = not tested or not shown.

SMILES	EBNA-1 inhibitor	HCV core dimer	ZTA counter	NS3 helicase inh
Cc1cc(C(=O)OCC(=O)c2cccc([N+](=O)[O-])c2)c2cccc(C)c2n1	-	87.5	-	-
CCc1ccc(N=C2NC(=O)/C(=C/c3cc(Br)c(OCC(=O)O)c(OC)c3)S2)cc1	-	-	-	-
COc1cc(/C=C2/CCC/C(=C\c3cc(O)c(OC)c(Cl)c3)C2=O)cc(Cl)c1O	-	50.3	-	-
Cc1cc(C(=O)COC(=O)Cc2n[nH]c(=O)c3ccccc23)c(C)n1-c1ccc2c(c1)OCCO2	-	-	-	-
COc1ccc([N+](=O)[O-])cc1NC(=O)CSc1nccc(C)n1	-	51.1	-	-
NC(=O)COc1c(-c2ccc(Br)o2)oc2ccccc2c1=O	-	-	-	-
COc1ccc(N2CCN(C(=O)c3ccc4c(c3)NC(=O)C(CSCc3ccc(C)cc3)N4)CC2)cc1 (stereo not drawn)	-	63.7	-	-
CN(C)CC(C)(C)CNC(C(=O)Nc1ccc(Cl)cc1C(F)(F)F)c1ccccc1 (stereo not drawn)	-	-	-	-
N#C/C(=C(/O)CSc1nnc(Cc2cccs2)n1C1CCCCC1)c1nc2ccccc2[nH]1	-	63.1	-	-
COc1cc2c(=O)n(Cc3ccco3)c(=O)n(CC(=O)c3cccc(Br)c3)c2cc1OC	-	46.9	-	-
CC1=NN(c2ccccc2)C(=O)/C1=C\c1ccc(Oc2ccc([N+](=O)[O-])cc2[N+](=O)[O-])cc1	-	61.5	-	-
CC(OC(=O)CN1C(=O)c2ccccc2C1=O)C(=O)N(C)c1ccccc1 (stereo not drawn)	-	-	-	.
COc1ccc(N2CCN(C(=O)c3ccc4c(c3)NC(=O)C(CSCc3cccc(F)c3)N4)CC2)cc1 (stereo not drawn)	-	-	-	-
CCc1cc(=O)oc2cc(C)c(CN3CCCC(C)C3)c(O)c12 (stereo not drawn)	-	61.0	-	-
Cc1ccc(S(=O)(=O)NCCC(=O)N2CC(C)OC(C)C2)cc1C (stereo not drawn)	-	-	-	.
COc1ccc(C(=O)NCCS(=O)(=O)N2CCCC2)cc1	-	-	-	.
CCOc1ccc2nc(NC(=O)CC3Oc4ccccc4NC3=O)sc2c1 (stereo not drawn)	-	-	-	-
C#CCOc1ccc2ccccc2c1/C=C(/C#N)c1ccc(C(=O)O)cc1	-	-	-	-
CCOC(=O)c1nn(-c2ccc(F)cc2)c(=O)cc1OCC(=O)N1CCN(c2ccccc2)CC1	-	-	-	.
Cc1cc2cc(CNC(=S)NC3CCCCC3)ccc2n1C	-	-	-	-
C=CCn1c(SCC(=O)c2ccc(CNC(C)=O)o2)nc2ccccc2c1=O	-	49.0	-	-
Cc1ccccc1NC(=O)CC1SC(=O)N(c2ccccc2)C1=O (stereo not drawn)	-	-	-	-
CCc1ccc(OCC(=O)N/N=C\c2ccco2)c([N+](=O)[O-])c1	-	53.9	-	-
O=C(COc1ccc(/C=N/NC(=O)c2ccccc2O)cc1)Nc1ccc([N+](=O)[O-])cc1	-	50.1	-	-
Cc1ccc(C(=O)NC(=O)OCCn2c(C)cnc2[N+](=O)[O-])cc1	-	-	-	-
SMILES	EBNA-1 inhibitor	HCV core dimer	ZTA counter	NS3 helicase inh
Cc1cc(C)n2nc3nc(N4CCCC4)nc(-c4ccccc4)c3c2n1	-	47.8	-	-
COc1ccccc1/C=C(/CC(=O)NCc1ccc2c(c1)OCO2)c1nc2ccccc2s1	36.4	-	-	-
N#Cc1ccc(CSc2nnc(NC(=O)C3CC(=O)N(c4ccc5c(c4)OCCO5)C3)s2)cc1 (stereo not drawn)	-	64.3	-	-
Cc1noc(NS(=O)(=O)c2ccc(NC(=O)CS(=O)(=O)c3ccccc3)cc2)c1C	-	-	-	-
CCOC(=O)c1ccc(-n2nc(C(F)(F)F)c3c(C)cc(=O)oc32)cc1	.	.	.	-
C#CCOCCOCCOCCNc1nc(N2CCN(C(=O)Cn3cc(CCCCN)nn3)CC2)nc(N2CCN(C(=O)Cn3cc(CC(C)O)nn3)CC2)n1 (stereo not drawn)	-	-	-	-
N#Cc1c(NC(=O)C2CC(c3ccccc3O)=NO2)sc2c1CCC2 (stereo not drawn)	34.2	-	-	-
COc1ccc(OC)c(-c2oc3ccccc3c(=O)c2O)c1	-	-	-	-
CC1CCCCN1C(=O)CSc1nnc(-c2cccnc2)o1 (stereo not drawn)	-	-	-	-
Nc1cccc(C2=Nc3cccc4cccc(c34)N2)c1	-	72.1	-	-
COc1ccc(/C=C(/CC(=O)Nc2ccccc2)c2nc3ccccc3s2)cc1	-	58.2	-	-
O=S(=O)(Nc1ccc(-c2cn3c(n2)SCC3)cc1)c1ccccc1F	-	-	-	-
Cc1ccc(N2CC(C(=O)Nc3nnc(SCC(=O)Nc4nc(C)cs4)s3)CC2=O)cc1 (stereo not drawn)	31.0	-	-	-
C/C(=N/NC(=O)c1cccs1)c1cccs1	-	-	-	-
Cn1nc(C(F)(F)F)c(-c2ccccc2)c1NC(=O)c1nccnc1C(=O)O	-	-	-	-
CC1(OC(=O)c2cnc3ccccc3n2)C(=O)C=C2C=C(C3CC3)OC=C2C1=O (stereo not drawn)	27.5	-	47.7	.
COc1ccc(N2CCN(C(=O)c3ccc4c(c3)NC(=O)C(CSCc3c(F)cccc3Cl)N4)CC2)cc1 (stereo not drawn)	-	67.3	-	-
Cc1csc(NC(=O)CSc2nnc(NC(=O)C3CC(=O)N(c4ccccc4)C3)s2)n1 (stereo not drawn)	-	-	-	-
O=S(=O)(NCCO)c1ccc2c(c1)Cc1cc(S(=O)(=O)NCCO)ccc1-2	-	-	-	-
CC(C)CN(C(=O)C(c1ccccc1)c1ccccc1)c1c(N)n(CC(C)C)c(=O)[nH]c1=O	-	-	-	-
CC1(C)Nc2ccccc2C(=O)N1c1ccccc1	-	-	-	-
CCc1ccc2oc(C(=O)NCCc3ccc(S(N)(=O)=O)cc3)cc(=O)c2c1	-	-	-	-
C=CCn1c(COc2ccc(CC)cc2)nnc1SC/C(O)=C(\C#N)c1nc2ccccc2[nH]1	-	70.5	-	-
CCCCc1cc(=O)oc2cc(C)c(CN3CCCC3)c(O)c12	-	51.4	-	-
Cc1cccc(N2CCN(C(=O)c3ccc4c(c3)NC(=O)C(CSCc3ccc(F)cc3)N4)CC2C)c1 (stereo not drawn)	-	63.9	-	-
SMILES	EBNA-1 inhibitor	HCV core dimer	ZTA counter	NS3 helicase inh
c1ccc(CSc2nnc(-c3ccco3)n2Cc2ccco2)cc1	-	-	-	-
FC(F)(F)c1cc(-c2ccco2)nc(NCc2ccccc2)n1	-	-	-	-
Cc1cc(C=C2C(=O)CCCC2=O)c(C)n1-c1ccccc1	-	55.1	-	-
CCOc1ccc(N=C2SC(C(=O)Nc3ccccc3C#N)C(N)=C2C(=O)Nc2ccc(Cl)cc2)cc1 (stereo not drawn)	-	54.7	-	-
CC(=O)Oc1cccc(C2C3=C(CC(C)(C)CC3=O)Nc3ccccc3N2C(C)=O)c1 (stereo not drawn)	-	-	-	-
COc1ccccc1CNC(=O)CSc1ccc(-c2ccccn2)nn1	-	55.9	-	-
COc1ccc(CC(=O)Nc2sccc2C#N)cc1S(=O)(=O)N1CCOCC1	-	-	-	.
O=C(COc1cccc([N+](=O)[O-])c1)N/N=C/c1ccco1	-	-	-	-
